High-throughput results (PubChem)
Compounds with a hit are over-represented: about 3.5% of the library has one in this group of screens.
Env fusion inh: blocks HIV Env-driven cell-cell fusion; HeLa-JRFL Env/CEM21 cell fusion, luciferase; inhibition, % at 12.3 µM; 1.1% of 360,000 active;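 active = mean replicate inhibition score of at least 50 and every replicate individually at or above 50; inconclusive = only one of the two criteria met; inactive = mean below 50 and not all replicates reaching 50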;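 note: 0% = plate neutral controls and 100% = maraviroc near 300 nM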
MITF TRPM1 HTS: MITF TRPM1 promoter activation in melanoma cells; SK-MEL-5 TRPM1-promoter luciferase, 24 h; % of positive control, neutral wells = 0; activation, % at 12.5 µM; 0.75% of 300,000 active; AID 588334;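 active = mean activation of at least 80% with every replicate also reaching 80%; inconclusive = mean reaches 80% but some replicate falls short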;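 note: 0% = neutral control wells and 100% = parthenolide positive control wells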
Wnt bcat act: Wnt/beta-catenin pathway activation | Wnt/beta-catenin reporter cell assay, activator, plate reader | 1.2% of 300,000 active | activation, % at 9.35 µM | AID 743398; in the data active = activation above about 30%, passing the limit was not always enough; inconclusive = no clear call, values can overlap the other calls;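 note: 0% = neutral control wells and 100% = positive control wells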
ERAP1 HTS inh: ERAP1 (human) enzyme inhibition. recombinant ERAP1, Leu-AMC fluorescence, 60 min. inhibition, % at 10.7 µM. 0.15% of 340,000 active. AID 652197;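 active = mean replicate inhibition of at least 30%, or all replicates individually reaching that 30% level; inactive = mean below 30% and not every replicate reaching it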;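 note: 0% = neutral control wells and 100% = L-leucinethiol positive control wells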
Target sequence (Q9NZ08 whole entry, looked up): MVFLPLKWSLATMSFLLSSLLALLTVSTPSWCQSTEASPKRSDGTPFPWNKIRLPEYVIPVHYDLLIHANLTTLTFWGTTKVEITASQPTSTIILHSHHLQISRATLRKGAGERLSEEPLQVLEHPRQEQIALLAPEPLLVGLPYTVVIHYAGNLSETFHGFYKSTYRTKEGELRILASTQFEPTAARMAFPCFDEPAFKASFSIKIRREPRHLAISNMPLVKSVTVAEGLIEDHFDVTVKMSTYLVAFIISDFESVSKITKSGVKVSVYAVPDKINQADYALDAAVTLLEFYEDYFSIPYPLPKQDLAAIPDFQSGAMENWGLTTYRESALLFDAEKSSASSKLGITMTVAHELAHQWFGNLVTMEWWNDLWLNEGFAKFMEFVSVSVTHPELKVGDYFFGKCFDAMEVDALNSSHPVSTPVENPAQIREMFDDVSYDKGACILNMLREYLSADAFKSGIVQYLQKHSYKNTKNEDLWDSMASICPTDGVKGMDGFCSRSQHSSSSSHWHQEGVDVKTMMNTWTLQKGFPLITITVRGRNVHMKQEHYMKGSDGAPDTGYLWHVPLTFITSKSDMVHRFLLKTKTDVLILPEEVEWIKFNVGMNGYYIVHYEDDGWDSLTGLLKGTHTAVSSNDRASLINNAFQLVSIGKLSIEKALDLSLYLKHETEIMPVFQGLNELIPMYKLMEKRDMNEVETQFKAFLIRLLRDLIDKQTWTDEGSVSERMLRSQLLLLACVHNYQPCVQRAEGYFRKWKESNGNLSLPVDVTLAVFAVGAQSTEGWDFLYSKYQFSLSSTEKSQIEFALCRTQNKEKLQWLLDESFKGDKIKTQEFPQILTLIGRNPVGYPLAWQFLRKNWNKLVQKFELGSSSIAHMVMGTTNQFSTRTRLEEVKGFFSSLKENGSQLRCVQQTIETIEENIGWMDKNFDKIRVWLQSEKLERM
esBAF inh: SWI/SNF esBAF complex inhibition; mouse ES cells, Bmi1-luciferase knock-in reporter, 24 h; 100% = twice the neutral-well signal; reporter increase, % at 12.5 µM; 2% of 350,000 active; in the data active = activation above about 40%; inconclusive = no clear call, values can overlap the other calls;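 note: 0% = median of the plate's neutral control wells and 100% = double that signal; a rise in the Bmi1 reporter signal indicates esBAF inhibition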
Cneo AK release: causes C. neoformans cell lysis. adenylate kinase release luminescence, 4 h; normalised: neutral wells 0, clomiphene wells 100. lysis activity, % at 15 µM. 0.2% of 360,000 active. AID 651654;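 active = mean lysis activity across replicates of at least 80%, whatever share of replicates individually reach that level; inactive = mean lysis activity below 80%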
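Assay system: C. neoformans cells. Amount: yeast cell density of 5 × 10^6 cells/mL. Technique: AK luminescence. Buffer or medium: YPD. Times: static 4 h at 37 °C with compound, 1 h detection. Dosing: single-point compound dose. Read-out: lysis from increased AK signal.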
* marks the source's active call; other numbers are inactive results; ? = inconclusive; · = no result shown; ! = not confirmed by another sample; [ ] = dose if it differs, or a comment.

SMILES	Env fusion inh	MITF TRPM1 HTS	Wnt bcat act	ERAP1 HTS inh	esBAF inh	Cneo AK release
COc1ccc(NC(=O)N(C)C[C@@H]2Oc3cc(C#CCC(C)C)ccc3S(=O)(=O)N([C@@H](C)CO)C[C@@H]2C)cc1	·	·	·	1	10	-7
CO[C@@H]1CN(C)C(=O)c2ccc(NC(=O)Nc3ccccc3F)cc2OC[C@H](C)N(CC2CC2)C[C@@H]1C	-1[16.7 µM]	·	·	-1	6	3
CC1CCCC/C1=N/Nc1ccc([N+](=O)[O-])cc1[N+](=O)[O-] (stereo unspecified)	·	1	·	·	-9	8
COc1ccc2nc(N3CCCC(C(=O)NCCc4ccc(OC)c(OC)c4)C3)sc2c1 (stereo unspecified)	-17	37	3	-2	53*	-10
O=C(C[C@@H]1C=C[C@@H](NC(=O)C2CCC2)[C@@H](CO)O1)NC1CCC1	-12[16.7 µM]	·	·	-2	4	0
N#C[C@@H]1[C@H](c2ccccc2)[C@H](CO)N1C(=O)Cc1ccccn1	-2[16.7 µM]	·	·	3	1	0
COc1cc(/C=C/C(=O)Nc2nnc(CC(C)C)s2)cc(OC)c1OC	57*	-10	1	6	·	·
C[C@H](CO)N1C[C@H](C)[C@H](CN(C)C(=O)NC2CCCCC2)Oc2c(NC(=O)c3ccncc3)cccc2C1=O	10[16.7 µM]	·	·	6	10	-3
C[C@H]1CN([C@@H](C)CO)C(=O)Cc2cc(N(C)C)ccc2O[C@H]1CN(C)CC1CC1	59*[16.7 µM]	·	·	0	2	-3
CCOC(=O)C1=C(c2ccccc2)NC(SCC(=O)Nc2cccc(C)c2)=C(C#N)C1c1ccco1 (stereo unspecified)	111*	2	-2	·	11	·
Cc1cccc(C=CC(=O)c2ccccc2)c1	-14	49	7	-2	71*	0
C/C(=N/OC(=O)c1ccc(C)cc1)c1cccs1	·	·	-2	·	-2	-6
COc1ccc(C/C(C)=N\NC(=O)c2c[nH]c3ccccc23)cc1OC	-6	3	39*	2	2	-8
O=C(NCCc1ccccc1F)c1cccc2cccnc12	-38	76	23	1	66*	-4
C[C@H](CO)N1C[C@H](C)[C@H](CN(C)C(=O)C2CCOCC2)Oc2cc(C3=CCCC3)ccc2S1(=O)=O	-5[16.7 µM]	·	·	3	2	-5
Cc1ccc(/C=N/Nc2cccc3cccnc23)c(O)c1	·	47	26	-1	32	-8
Cc1ccc(O)c(-c2cc(C(=O)Nc3cccnc3)[nH]n2)c1	-43	215*	60*	-6	87*	-2
O=C(Nc1ccccc1)N[C@H]1CC[C@H](CCn2cc(C3(O)CCCC3)nn2)O[C@H]1CO	-7[16.7 µM]	·	·	2	3	14
Cc1c(C(=O)Nc2nccs2)oc2ccc(Br)cc12	-88	30	1	0	72*	-1
O=C(Cc1ccccn1)NCC[C@H]1CC[C@H](NC(=O)c2ccccc2F)[C@H](CO)O1	16[16.7 µM]	·	·	8	-1	15
C[C@@H]1CN([C@@H](C)CO)C(=O)c2cc(NS(=O)(=O)c3ccccc3)ccc2O[C@@H](C)CCCCO[C@@H]1CN(C)S(=O)(=O)c1ccccc1	-27[16.7 µM]	·	·	-2	-5	0
O=C(C[C@@H]1C=C[C@H](NC(=O)c2ccccc2)[C@H](CO)O1)NCc1ccc(Oc2ccccc2)cc1	61*[16.7 µM]	·	·	2	5	15
O=C(NC1CC(=O)N(c2ccccc2)C1)C(=O)c1c[nH]c2ccccc12 (stereo unspecified)	62*	-15	-3	-8	·	-2
C[C@H]1CN([C@@H](C)CO)C(=O)Cc2cc(NS(=O)(=O)c3ccc(F)cc3)ccc2O[C@@H]1CN(C)S(=O)(=O)c1ccc(F)cc1	-5[16.7 µM]	·	·	-5	3	98*
N=c1c(C(=O)NCC2CCCO2)cc2c(=O)n3ccccc3nc2n1C1CCCCC1 (stereo unspecified)	-8	9	1	121*	-9	1
SMILES	Env fusion inh	MITF TRPM1 HTS	Wnt bcat act	ERAP1 HTS inh	esBAF inh	Cneo AK release
COc1ccc(Cc2nc3ccc(C(=O)N4CCOCC4)cc3o2)cc1	-59	95*	20	0	78*	-4
COc1ccc(OC)c(S(=O)(=O)N/N=C\c2ccc3c(c2)OCO3)c1	·	43	11	-2	47*	-1
CCN1CCN(S(=O)(=O)c2ccc(Cl)c(C(=O)Nc3ccccc3N3CCCC3)c2)CC1	80*	-2	-2	1	-12	1
CCOc1ccc(NC(=S)NC23CC4CC(CC(C4)C2)C3)cc1	0	11	-1	0	5	0
CN1c2ccc(-c3ccc(F)cc3)cc2[C@@H]2[C@@H](CCN2S(=O)(=O)c2cccc(F)c2)[C@@H]1CO	·	·	·	-3	-2	1
CCCCOC(=O)c1ccc(-c2ccc(/C=N/NC(=S)NCC)o2)cc1	-49	-4	2	·	46*	·
CCN(CC)c1ccc(NC(=O)c2ccc(Br)o2)cc1	-166	97*	70*	·	43*	-5
COc1ccc2c3c([nH]c2c1)[C@H](CO)N(C(=O)C1CCOCC1)CC31CCN(S(C)(=O)=O)CC1	·	·	·	-5	·	·
COc1ccccc1-c1cnc2c(c1)C(=O)N([C@@H](C)CO)C[C@@H](C)[C@@H](CN(C)Cc1cccc(F)c1)O2	16[16.7 µM]	·	·	4	2	1
Oc1ccc(Br)cc1/C=N/N1CCCCC1	-81	110*	3	·	·	0
FC(F)(F)c1cnc(NNC(=S)Nc2ccc(Cl)cc2)c(Cl)c1	55*	-48	·	·	·	·
CCN1[C@@H]2c3ccc(-c4cccc(C(=O)N(C)C)c4)c(=O)n3C[C@@H]2[C@@H](CO)[C@@H]1C(=O)OC	·	·	·	5	-6	-1
Brc1ccccc1/C=N/Nc1ccccn1	-35	35	22	-4	·	1
COc1ccccc1-c1ccc(Nc2ccc(C(=O)N3CCOCC3)cc2)nn1	·	3	·	·	9	1
Cc1ccc2nc(-c3ccc(NS(=O)(=O)c4ccc(F)c(F)c4)cc3)sc2c1	-132	58	38*	·	·	·
COc1cc(OC)cc(-c2noc(-c3csc([C@H]4C[C@H](O)[C@@H](CO)O4)n3)n2)c1	-39	·	39*	0	71*	-2
C[C@@H]1CN([C@@H](C)CO)S(=O)(=O)c2ccc(C#CCN(C)C)cc2O[C@H]1CN(C)C(=O)C1CCC1	15[16.7 µM]	·	·	3	-5	-1
O=C(C[C@@H]1C=C[C@@H](NC(=O)c2ccc3c(c2)OCO3)[C@@H](CO)O1)NCc1ccc(F)cc1	1[16.7 µM]	·	·	2	0	18
C[C@H]1CN([C@@H](C)CO)C(=O)c2cccc(NS(=O)(=O)c3ccc(Cl)cc3)c2O[C@@H]1CN(C)CC1CC1	-20[16.7 µM]	·	·	-1	-1	89*
CO[C@@H]1CN(C)C(=O)c2ccc(NC(=O)C3CC3)cc2OC[C@@H](C)N(Cc2cc(F)ccc2F)C[C@@H]1C	·	·	·	-2	·	·
